Compounds with a hit are over-represented: about 2.8% of the library has one in this group of screens.
Measles CPE = protection of cells from measles virus; Measles virus-infected cells, CPE protection, absorbance; protection (pct of control), % at 4 µM; 140,000 tested, 1.5% active; AID 841; in the data active = protection mostly above about 24%, no sharp cut-off; inactive = mostly below about 26%
NPY-Y1 PAM-ag = potentiates or activates human NPY-Y1 receptor; P25929; NPY-Y1 expressing cells, potentiator/agonist activation; activation, % at 3.6 µM; 220,000 tested, 0.37% active; in the data active = activation above about 33%, passing the limit was not always enough;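 also: cells stimulated with NPY at EC10 then isoproterenol at EC100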
Target sequence (P25929 whole entry, looked up): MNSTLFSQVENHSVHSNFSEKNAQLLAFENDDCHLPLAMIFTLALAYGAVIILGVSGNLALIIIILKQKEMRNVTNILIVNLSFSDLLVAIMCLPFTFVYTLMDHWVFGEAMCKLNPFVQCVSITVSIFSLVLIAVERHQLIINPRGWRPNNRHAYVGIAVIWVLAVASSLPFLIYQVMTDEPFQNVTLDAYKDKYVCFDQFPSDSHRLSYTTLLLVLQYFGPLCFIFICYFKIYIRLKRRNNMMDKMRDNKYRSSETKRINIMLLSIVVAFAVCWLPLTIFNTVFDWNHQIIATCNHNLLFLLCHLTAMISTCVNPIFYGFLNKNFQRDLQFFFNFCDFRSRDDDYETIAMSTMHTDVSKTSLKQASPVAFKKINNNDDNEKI
Rad51 HR inh = blocks human Rad51 in homologous recombination; 200,000 tested, 0.085% active; Q06609; hRad51 DNA strand exchange, fluorescence dequenching; inhibition, % at 10 µM;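 active = inhibition above 40% at the single screening dose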
Target sequence (Q06609 whole entry, looked up): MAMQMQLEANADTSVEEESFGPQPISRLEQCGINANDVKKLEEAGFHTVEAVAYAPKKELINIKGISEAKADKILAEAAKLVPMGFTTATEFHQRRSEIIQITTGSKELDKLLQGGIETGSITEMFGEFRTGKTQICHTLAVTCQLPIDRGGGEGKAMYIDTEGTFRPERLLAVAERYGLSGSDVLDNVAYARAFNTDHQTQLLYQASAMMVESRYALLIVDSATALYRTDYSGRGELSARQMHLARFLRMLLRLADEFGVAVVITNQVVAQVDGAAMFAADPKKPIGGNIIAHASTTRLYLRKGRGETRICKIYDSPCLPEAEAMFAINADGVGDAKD
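Material: Human Rad51 nucleoprotein filaments preassembled on unlabelled ssDNA | Also added: Labelled 47-mer dsDNA for strand exchange | Dosing: Single dose, 10 µM final compound | Schedule: 30-min compound preincubation and 15-min exchange, both room temperature | Technique: Fluorescence dequenching at 485/520 nm | Measure: Percent inhibition relative to plate controls and blanks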
NPY2 pot ag = potentiates or activates human NPY-Y2 receptor | P49146 | cells expressing NPY-Y2, potentiator/agonist read-out | AID 1359 | activation, % at 3.6 µM | 220,000 tested, 0.45% active; in the data active = activation above about 27%;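 also: cells stimulated with NPY near EC25 plus isoproterenol at EC100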
NPY Y1 blocker = NPY-Y1 (human) receptor antagonism; P25929; HEK293-CNG Y1 cells, membrane potential fluorescence; NPY at EC95, then isoproterenol; inhibition, % at 3.6 µM; 200,000 tested, 1% active;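 active = inhibition above the campaign mean inhibition of all tested compounds plus 3 SD, cut at about 20% in these data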
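Assay system: HEK293 cells with Y1 receptor plus CNG channel | Probe or stimulus: NPY (25 nM), isoproterenol (1 µM), Ro 20-1724 (25 µM) | Timing: Compound incubation 1 h at room temperature, readout 45 min post-stimulation | Measured by: Membrane-potential fluorescent dye readout | Benchmarks: High control isoproterenol alone, low control NPY with isoproterenol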
NPY Y2 blocker = blocks the human neuropeptide Y Y2 receptor. NPY-Y2 expressing cells, antagonist mode. inhibition, % at 2.7 µM. 140,000 tested, 0.99% active. AID 793; in the data active = inhibition above about 17%
Large screens that a line does not name were inactive.

CC(C)OC(=O)CSc1ncnc2c1cnn2Cc1ccccc1	Measles CPE 33.3
Cc1c(C(=O)NCc2ccccc2)oc2ccc(S(=O)(=O)N3CCCC3)cc12	none
Nc1ccc(O)c2c1C(=O)c1ccccc1C2=O	NPY-Y1 PAM-ag 54.4, NPY2 pot ag 56.6
Cc1csc(NC(=O)C(NC(=O)c2ccccc2F)C(C)C)n1 (centres undefined)	none (no result: Measles CPE, NPY Y2 blocker)
COc1cccc(C2NC(=O)NC(C)=C2C(=O)Nc2ccc(C)cc2)c1 (centres undefined)	none
O=C(NC(=S)Nc1ccc(S(=O)(=O)N2CCCCC2)cc1)c1cccs1	none
OCC1OC(n2cnc3c(NCCc4ccccc4)ncnc32)C(O)C1O (centres undefined)	none (no result: Measles CPE, NPY-Y1 PAM-ag, NPY2 pot ag, NPY Y1 blocker, NPY Y2 blocker)
CN1c2ccccc2C(C)(C)C12CC(c1cccc(S(=O)(=O)N3CCCC3)c1)=NO2 (centres undefined)	Measles CPE 53.8
Cc1cc(NC(=O)CN2C(=O)CCSc3ccccc32)no1	none (no result: Measles CPE, NPY Y2 blocker)
COC(=O)/C(=C\c1c(OC)cc(OC)cc1OC)C(=O)c1ccc2c(c1)OCO2	none (no result: Measles CPE, NPY-Y1 PAM-ag, NPY2 pot ag, NPY Y1 blocker, NPY Y2 blocker)
Cc1ccc2nc(-c3ccccn3)cc(C(=O)NC3CCN(C)CC3)c2c1	Measles CPE 67 (no result: Rad51 HR inh)
CCOc1ccc2[nH]c(=O)c(CN(CC3CCCN3CC)C(=O)NCc3ccccc3)cc2c1 (centres undefined)	Measles CPE 24.5
COCCN(C(=O)CSc1nc2ccccc2c(=O)n1CC(C)C)c1c(N)n(Cc2ccccc2)c(=O)[nH]c1=O	none (no result: Measles CPE, NPY Y2 blocker)
O=C1NCCCC1C(=O)Nc1ccccc1C(F)(F)F (centres undefined)	none
CC(C)c1ccc(N2CCN(C(=O)c3ccccc3NC(=O)/C=C\C(=O)O)CC2)cc1	none
O=C(NN(C(=O)c1ccccc1)c1ccccc1)c1ccccc1	none (no result: Measles CPE, NPY Y1 blocker, NPY Y2 blocker)
N#CC1=C(N)Oc2n[nH]c(-c3cccs3)c2C1c1ccncc1 (centres undefined)	none (no result: Measles CPE, NPY Y2 blocker)
CN1c2ccccc2C(C)(C)C12CC(c1ccc(S(=O)(=O)N3CCCCC3)cc1)=NO2 (centres undefined)	Measles CPE 63.5
Cn1c(SCC(=O)Nc2ncc(C(F)(F)F)cc2Cl)nnc1-c1ccc(Cl)cc1	none
Nn1c(SCC(=O)Nc2ccccc2F)nnc1-c1cccnc1	none
CCN(CC)S(=O)(=O)c1ccc(C2=NOC3(C2)N(C)c2ccccc2C3(C)C)cc1 (centres undefined)	Measles CPE 38.1
CCN(CC)S(=O)(=O)c1ccc(-c2nnco2)cc1	none
Cc1cccn2c(CNCC3(c4ccccc4)CCCC3)c(C(=O)N3CCOCC3)nc12	NPY Y1 blocker 20.3 (no result: Measles CPE, NPY Y2 blocker)
O=C(NNC(=O)c1cccs1)c1ccc(S(=O)(=O)N2CCCCC2)cc1	Measles CPE 25.8 (no result: Rad51 HR inh)
Cc1cccc(NC(=S)NC(NC(=O)c2ccco2)C(Cl)(Cl)Cl)c1 (centres undefined)	none
COCCNC(=O)C(c1ccc(Cl)cc1)N(C(=O)Cn1nnc2ccccc21)c1cccnc1 (centres undefined)	none (no result: Measles CPE, NPY Y2 blocker)
CCCn1c(/N=C/c2ccc3c(c2)OCO3)nc2ccccc21	Measles CPE 32.0
Nc1nonc1C(=O)NCCNCc1cc(Br)ccc1OCc1ccccc1F	NPY Y1 blocker 44.2, NPY Y2 blocker 43.1
Cc1cc(C)nc(N2CCCC(C(=O)Nc3ccc4c(c3)OCO4)C2)n1 (centres undefined)	none
CCOc1ccc(C(C)=O)cc1CN1C(=O)C(=O)N(CC)C1=O	none (no result: Measles CPE, NPY Y2 blocker)
N#C/C(=C\c1ccc(OC(F)F)cc1)C(=O)N1CCCCC1	none (no result: Measles CPE, NPY Y1 blocker, NPY Y2 blocker)
CCCCOc1ccc(C(=O)N/C(=C/C=C/c2ccccc2)C(=O)NCCCO)cc1	Measles CPE 48.0
COc1ccc(CCNCC(O)COc2cccc(Br)c2)cc1OC (centres undefined)	NPY-Y1 PAM-ag 105, NPY2 pot ag 82 (no result: Measles CPE, NPY Y1 blocker, NPY Y2 blocker)
CC1(C)CC(=O)C2=C(C1)Nc1cc3c(cc1C2c1ccc2c(c1)OCO2)OCO3 (centres undefined)	none
CCCCNC(=S)NNC(=O)C12CC3CC(CC(C3)C1)C2	Rad51 HR inh 106
COc1ccc(OC)c(/C=C2/Sc3ccccc3C2=O)c1	none (no result: Measles CPE, NPY Y2 blocker)
O=C(NCc1ccco1)c1ccc(COCC(F)(F)C(F)F)cc1	Measles CPE 32.7
Cc1cccc(OCC(O)Cn2c(=N)n(CCN3CCCCC3)c3ccccc32)c1 (centres undefined)	NPY Y1 blocker 57.1, NPY Y2 blocker 83.9
CC1CC(=O)NN=C1c1ccc(NCCO)c([N+](=O)[O-])c1 (centres undefined)	NPY Y1 blocker 77.8, NPY Y2 blocker 77.6
CCc1[nH]nc2c1C(c1ccc(C)o1)C(C#N)=C(N)O2 (centres undefined)	none (no result: Measles CPE, Rad51 HR inh, NPY Y2 blocker)
CCN(Cc1ccccc1)c1ccc(N=Nc2nn(C)c(C)c2[N+](=O)[O-])cc1	NPY-Y1 PAM-ag 58, NPY2 pot ag 41
O=C(CSc1ccccc1)NCc1cccnc1	Measles CPE 39.7 (no result: Rad51 HR inh)
Cc1ccc(-n2c3c(cc(C(=O)O)c2=O)C(=O)CC(C)(C)C3)cc1	Measles CPE 55.4
CCOC(=O)N1CCN(C(=O)CN(c2ccc(OCc3ccccc3)cc2)S(C)(=O)=O)CC1	Measles CPE 27.7
CCn1cc([N+](=O)[O-])c(C(=O)N2N=C(c3ccc(Cl)c(Cl)c3)CC2c2ccccc2O)n1 (centres undefined)	none (no result: Measles CPE, NPY Y2 blocker)
Cc1[nH]nc(-c2ccc(O)cc2O)c1-c1ccc(Cl)cc1	NPY2 pot ag 48
OC(c1cc(C(F)(F)F)nc2c(Cl)cc(Cl)cc12)C1CCCCN1 (centres undefined)	NPY-Y1 PAM-ag 66.5, NPY2 pot ag 62.2 (no result: Measles CPE, NPY Y1 blocker, NPY Y2 blocker)
O=C(Nc1ccc(F)cc1)c1nn(-c2ccccc2)c(=O)cc1Cl	NPY-Y1 PAM-ag 63.1, NPY2 pot ag 53.1 (no result: Measles CPE, NPY Y2 blocker)
O=C(CC(NC(=O)c1ccccc1Cl)c1ccccc1)NCCc1ccc(Cl)cc1 (centres undefined)	Measles CPE 41
O=c1c2ccccc2nnn1Cc1ccccn1	Measles CPE 63.0
O=C(O)CCC(=O)Nc1nc(-c2ccccc2)cs1	NPY Y2 blocker 22.3
CCCOCCOC(=O)c1[nH]c2c(c1C)C(=O)CC(c1cc(OC)ccc1OC)C2 (centres undefined)	NPY Y1 blocker 34.5, NPY Y2 blocker 30.9
CSCCNCc1c(C(=O)N2CCOCC2)nc2c(C)cccn12	none (no result: Measles CPE, NPY Y2 blocker)
CC[C@H](C)NC(=O)c1ccc(Cn2c(=S)[nH]c3c([nH]c4ccc(OC)cc43)c2=O)cc1	none
O=C(C1=NNCC1c1ccccc1)C1OC1c1ccccc1 (centres undefined)	none (no result: Measles CPE, NPY Y1 blocker, NPY Y2 blocker)
COC(=O)c1cc2n(n1)CCN(Cc1ccccc1F)C2=O	none
CCOc1ccccc1C1C2C(=O)N(c3ccccc3)C(=O)C2ON1c1ccccc1 (centres undefined)	Measles CPE 47.2
COc1cccc(OCC(O)CN2CCC(CN3C(=O)c4cccc5cccc(c45)C3=O)CC2)c1 (centres undefined)	NPY-Y1 PAM-ag 52, NPY2 pot ag 43 (no result: Measles CPE, NPY Y2 blocker)
COC(=O)c1cc2c(-c3ccccc3)cc3ccccn3c-2c1C(=O)OC	Measles CPE 78.5
COc1cc(S(=O)(=O)N(Cc2ccccc2)Cc2ccccn2)ccc1-n1cnnn1	none
COc1ccc(OC)c(CNC(=O)Cc2c(C(=O)O)[nH]c3ccccc23)c1	NPY-Y1 PAM-ag 63.8
CC(C)Oc1cccc(-c2cc(C(=O)NC(=S)N(C)c3ccccc3C(=O)O)c3ccccc3n2)c1	none
Cc1cccc(Cl)c1NNC(=O)Nc1c([N+](=O)[O-])c(C)nn1C	none (no result: Measles CPE, NPY Y1 blocker, NPY Y2 blocker)
Cc1ccc(NC(=O)CN(C)S(=O)(=O)c2cccc3cccnc23)c(C)c1	none (no result: Measles CPE, NPY Y1 blocker, NPY Y2 blocker)

Source: PubChem BioAssay
